Results as given in ChEMBL document CHEMBL2040768, “Synthesis, antimicrobial and cytotoxic activities of sulfone linked bis heterocycles” (Eur J Med Chem, 2012).
The source made the active and inactive calls. The rule behind the calls is not given here.

How the values were obtained:
Klebsiella pneumoniae [1] = assay: Antibacterial activity against Klebsiella pneumoniae at 100 ug/ml after 24 hrs by agar well diffusion method; assay type: functional; conditions: for zone of inhibition at 100 µg/mL: read-out: DIZ
In short: (§1)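 Agar well diffusion. Nutrient plates swabbed with 24 h broth culture of the bacterium; 6 mm wells bored and loaded with DMSO solutions of compound (wells at 50 and 100 per well). Chloramphenicol positive control, DMSO negative control. Plates held 37 °C, 24 h; inhibition zone diameter (mm) measured, mean of duplicates.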

Bacillus subtilis [2] = assay: Antibacterial activity against Bacillus subtilis at 100 ug/ml after 24 hrs by agar well diffusion method; assay type: functional; conditions: for zone of inhibition at 100 µg/mL: read-out: DIZ; in short: as §1
Staphylococcus aureus [3] = assay: Antibacterial activity against Staphylococcus aureus at 100 ug/ml after 24 hrs by agar well diffusion method; assay type: functional; conditions: for zone of inhibition at 100 µg/mL: read-out: DIZ; in short: as §1
Pseudomonas aeruginosa [4] = assay: Antibacterial activity against Pseudomonas aeruginosa at 100 ug/ml after 24 hrs by agar well diffusion method; assay type: functional; conditions: for zone of inhibition at 100 µg/mL: read-out: DIZ; in short: as §1
Klebsiella pneumoniae [5] = assay: Antibacterial activity against Klebsiella pneumoniae at 50 ug/ml after 24 hrs by agar well diffusion method; assay type: functional; conditions: for zone of inhibition at 50 µg/mL: read-out: DIZ; in short: as §1
Staphylococcus aureus [6] = assay: Antibacterial activity against Staphylococcus aureus at 50 ug/ml after 24 hrs by agar well diffusion method; assay type: functional; conditions: for zone of inhibition at 50 µg/mL: read-out: DIZ; in short: as §1
Bacillus subtilis [7] = assay: Antibacterial activity against Bacillus subtilis at 50 ug/ml after 24 hrs by agar well diffusion method; assay type: functional; conditions: for zone of inhibition at 50 µg/mL: read-out: DIZ; in short: as §1
A549 = assay: Cytotoxicity against human A549 cells up to 0.2 mM after 72 hrs by MTT assay
Penicillium chrysogenum [8] = assay: Antifungal activity against Penicillium chrysogenum at 100 ug/ml after 48 hrs by agar well diffusion method; assay type: functional; conditions: for zone of inhibition at 100 µg/mL: read-out: DIZ
In short: (§2)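 Fungal agar well diffusion. Plates swabbed with fungal culture, 6 mm wells filled with DMSO solutions of compound (50 and 100 per well). Ketoconazole positive and DMSO negative controls. Plates incubated 28 °C for 48 h; zone of inhibition diameter (mm) read, average of duplicates.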

Pseudomonas aeruginosa [9] = assay: Antibacterial activity against Pseudomonas aeruginosa at 50 ug/ml after 24 hrs by agar well diffusion method; assay type: functional; conditions: for zone of inhibition at 50 µg/mL: read-out: DIZ; in short: as §1
Aspergillus niger [10] = assay: Antifungal activity against Aspergillus niger at 100 ug/ml after 48 hrs by agar well diffusion method; assay type: functional; conditions: for zone of inhibition at 100 µg/mL: read-out: DIZ; in short: as §2
Aspergillus niger [11] = assay: Antifungal activity against Aspergillus niger at 50 ug/ml after 48 hrs by agar well diffusion method; assay type: functional; conditions: for zone of inhibition at 50 µg/mL: read-out: DIZ; in short: as §2
Penicillium chrysogenum [12] = assay: Antifungal activity against Penicillium chrysogenum at 50 ug/ml after 48 hrs by agar well diffusion method; assay type: functional; conditions: for zone of inhibition at 50 µg/mL: read-out: DIZ; in short: as §2

| SMILES | zone of inhibition at 100 µg/mL (Klebsiella pneumoniae [1]) [mm] | zone of inhibition at 100 µg/mL (Bacillus subtilis [2]) [mm] | zone of inhibition at 100 µg/mL (Staphylococcus aureus [3]) [mm] | zone of inhibition at 100 µg/mL (Pseudomonas aeruginosa [4]) [mm] | zone of inhibition at 50 µg/mL (Klebsiella pneumoniae [5]) [mm] | zone of inhibition at 50 µg/mL (Staphylococcus aureus [6]) [mm] | zone of inhibition at 50 µg/mL (Bacillus subtilis [7]) [mm] | Activity (A549) | zone of inhibition at 100 µg/mL (Penicillium chrysogenum [8]) [mm] | zone of inhibition at 50 µg/mL (Pseudomonas aeruginosa [9]) [mm] | zone of inhibition at 100 µg/mL (Aspergillus niger [10]) [mm] | zone of inhibition at 50 µg/mL (Aspergillus niger [11]) [mm] | zone of inhibition at 50 µg/mL (Penicillium chrysogenum [12]) [mm] | further results |
| --- | --- | --- | --- | --- | --- | --- | --- | --- | --- | --- | --- | --- | --- | --- |
| O=S(=O)(Cc1nnc(CS(=O)(=O)c2c[nH]nc2S(=O)(=O)c2ccc(Cl)cc2)s1)Nc1ccc(Cl)cc1 | 33 | 31 | 29 | 26 | 30 | 27 | 28 | inactive | 34 | 24 | 32 | 30 | 31 | – |
| Cc1ccc(NS(=O)(=O)Cc2nnc(CS(=O)(=O)c3c[nH]cc3S(=O)(=O)c3ccc(C)cc3)n2N)cc1 | 23 | 21 | 18 | 15 | 21 | 16 | 19 | inactive | 21 | 13 | 19 | 18 | 18 | – |
| O=S(=O)(Cc1nnc(CS(=O)(=O)C2CNN=C2S(=O)(=O)c2ccccc2)o1)Nc1ccccc1 (stereo not given) | – | – | – | – | – | – | – | inactive | – | – | – | – | – | diameter of the inhibition zone (DIZ) (Klebsiella pneumoniae [1]): inactive; diameter of the inhibition zone (DIZ) (Bacillus subtilis [2]): inactive; diameter of the inhibition zone (DIZ) (Staphylococcus aureus [3]): inactive; diameter of the inhibition zone (DIZ) (Pseudomonas aeruginosa [4]): inactive; diameter of the inhibition zone (DIZ) (Klebsiella pneumoniae [5]): inactive; diameter of the inhibition zone (DIZ) (Staphylococcus aureus [6]): inactive; diameter of the inhibition zone (DIZ) (Bacillus subtilis [7]): inactive; diameter of the inhibition zone (DIZ) (Penicillium chrysogenum [8]): inactive; diameter of the inhibition zone (DIZ) (Pseudomonas aeruginosa [9]): inactive; diameter of the inhibition zone (DIZ) (Aspergillus niger [10]): inactive; diameter of the inhibition zone (DIZ) (Aspergillus niger [11]): inactive; diameter of the inhibition zone (DIZ) (Penicillium chrysogenum [12]): inactive |
| O=S(=O)(Cc1nnc(CS(=O)(=O)c2c[nH]nc2S(=O)(=O)c2ccc(Cl)cc2)o1)Nc1ccc(Cl)cc1 | 24 | 22 | 23 | 21 | 23 | 20 | 21 | inactive | 24 | 19 | 23 | 20 | 21 | – |
| O=S(=O)(Cc1nnc(CS(=O)(=O)c2c[nH]cc2S(=O)(=O)c2ccccc2)o1)Nc1ccccc1 | – | 15 | 14 | – | – | 12 | 13 | inactive | – | – | – | – | – | diameter of the inhibition zone (DIZ) (Klebsiella pneumoniae [1]): inactive; diameter of the inhibition zone (DIZ) (Pseudomonas aeruginosa [4]): inactive; diameter of the inhibition zone (DIZ) (Klebsiella pneumoniae [5]): inactive; diameter of the inhibition zone (DIZ) (Penicillium chrysogenum [8]): inactive; diameter of the inhibition zone (DIZ) (Pseudomonas aeruginosa [9]): inactive; diameter of the inhibition zone (DIZ) (Aspergillus niger [10]): inactive; diameter of the inhibition zone (DIZ) (Aspergillus niger [11]): inactive; diameter of the inhibition zone (DIZ) (Penicillium chrysogenum [12]): inactive |
| O=S(=O)(Cc1nnc(CS(=O)(=O)c2c[nH]cc2S(=O)(=O)c2ccc(Cl)cc2)o1)Nc1ccc(Cl)cc1 | 25 | 21 | 20 | 20 | 23 | 18 | 17 | inactive | 26 | 18 | 24 | 21 | 22 | – |
| Nn1c(CS(=O)(=O)/C=C/S(=O)(=O)c2ccccc2)nnc1CS(=O)(=O)Nc1ccccc1 | 28 | 26 | 23 | 18 | 26 | 21 | 24 | inactive | 26 | 17 | 24 | 21 | 23 | – |
| Nn1c(CS(=O)(=O)Nc2ccc(Cl)cc2)nnc1CS(=O)(=O)C1CNN=C1S(=O)(=O)c1ccc(Cl)cc1 (stereo not given) | 30 | 27 | 27 | 24 | 28 | 25 | 24 | inactive | 32 | 21 | 30 | 28 | 29 | – |
| O=S(=O)(Cc1nnc(CS(=O)(=O)C2CNN=C2S(=O)(=O)c2ccc(Cl)cc2)s1)Nc1ccc(Cl)cc1 (stereo not given) | 28 | 26 | 27 | 23 | 25 | 24 | 25 | inactive | 31 | 22 | 29 | 28 | 28 | – |
| O=S(=O)(/C=C/S(=O)(=O)c1ccccc1)Cc1nnc(CS(=O)(=O)Nc2ccccc2)s1 | 26 | 24 | 21 | 17 | 24 | 19 | 22 | inactive | 24 | 16 | 22 | 19 | 21 | – |
| Cc1ccc(NS(=O)(=O)Cc2nnc(CS(=O)(=O)C3CNN=C3S(=O)(=O)c3ccc(C)cc3)o2)cc1 (stereo not given) | – | – | – | – | – | – | – | inactive | – | – | – | – | – | diameter of the inhibition zone (DIZ) (Klebsiella pneumoniae [1]): inactive; diameter of the inhibition zone (DIZ) (Bacillus subtilis [2]): inactive; diameter of the inhibition zone (DIZ) (Staphylococcus aureus [3]): inactive; diameter of the inhibition zone (DIZ) (Pseudomonas aeruginosa [4]): inactive; diameter of the inhibition zone (DIZ) (Klebsiella pneumoniae [5]): inactive; diameter of the inhibition zone (DIZ) (Staphylococcus aureus [6]): inactive; diameter of the inhibition zone (DIZ) (Bacillus subtilis [7]): inactive; diameter of the inhibition zone (DIZ) (Penicillium chrysogenum [8]): inactive; diameter of the inhibition zone (DIZ) (Pseudomonas aeruginosa [9]): inactive; diameter of the inhibition zone (DIZ) (Aspergillus niger [10]): inactive; diameter of the inhibition zone (DIZ) (Aspergillus niger [11]): inactive; diameter of the inhibition zone (DIZ) (Penicillium chrysogenum [12]): inactive |
| O=S(=O)(Cc1nnc(CS(=O)(=O)C2CNN=C2S(=O)(=O)c2ccc(Cl)cc2)o1)Nc1ccc(Cl)cc1 (stereo not given) | 24 | 20 | 18 | 19 | 22 | 17 | 17 | inactive | 24 | 17 | 23 | 20 | 22 | – |
| Cc1ccc(NS(=O)(=O)Cc2nnc(CS(=O)(=O)c3c[nH]nc3S(=O)(=O)c3ccc(C)cc3)s2)cc1 | 15 | 13 | 14 | 11 | 13 | 12 | 10 | inactive | 13 | 8 | 13 | 10 | 11 | – |
| O=S(=O)(Cc1nnc(CS(=O)(=O)c2c[nH]cc2S(=O)(=O)c2ccccc2)s1)Nc1ccccc1 | 22 | 20 | 17 | 15 | 20 | 15 | 18 | inactive | 20 | 14 | 18 | 16 | 17 | – |
| O=S(=O)(/C=C/S(=O)(=O)c1ccccc1)Cc1nnc(CS(=O)(=O)Nc2ccccc2)o1 | – | 14 | 13 | – | – | 10 | 12 | inactive | – | – | – | – | – | diameter of the inhibition zone (DIZ) (Klebsiella pneumoniae [1]): inactive; diameter of the inhibition zone (DIZ) (Pseudomonas aeruginosa [4]): inactive; diameter of the inhibition zone (DIZ) (Klebsiella pneumoniae [5]): inactive; diameter of the inhibition zone (DIZ) (Penicillium chrysogenum [8]): inactive; diameter of the inhibition zone (DIZ) (Pseudomonas aeruginosa [9]): inactive; diameter of the inhibition zone (DIZ) (Aspergillus niger [10]): inactive; diameter of the inhibition zone (DIZ) (Aspergillus niger [11]): inactive; diameter of the inhibition zone (DIZ) (Penicillium chrysogenum [12]): inactive |
